The values below come from ChEMBL document CHEMBL5705897, “Characterization of WZ4003 and HTH-01-015 as selective inhibitors of the LKB1-tumour-suppressor-activated NUAK kinases” (Biochem J, 2014).

In one experiment the test system is U2OS. The experiment can be described thus: Antiproliferative activity against human U2OS cells assessed as reduction in cell viability at 10 uM after 5 days by CellTiter 96 non-radioactive cell proliferation assay. In kind it is functional, cell-based. The following applies: time 5.0 day. Put shortly: (§1)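 Colorimetric CellTiter 96 AQueous proliferation assay in 96-well format; 2000 cells/well seeded for U2OS, 3000 cells/well for MEFs; grown 5 days with or without 10 μM inhibitor; run in triplicate. Inhibitors dissolved in DMSO, final DMSO in medium ≤1%. MEFs cultured in DMEM/10% FBS, glutamine, non-essential amino acids, sodium pyruvate.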

Experiment [1] deals with MAP kinase-activated protein kinase 2 (Homo sapiens) (UniProt P49137). The experiment can be described thus: Inhibition of recombinant human N-terminal GST/C-terminal Myc-tagged MAPKAPK2 (46 to 400 residues) expressed in Escherichia coli assessed as remaining activity at 1 uM using KKLNRTLSVA as substrate incubated for 30 mins in presence of [gamma-33P]ATP by filter binding method relative to control. In short, it runs like this: (§2)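 Screened at the International Centre for Protein Kinase Profiling against a 140-kinase panel, with inhibitor at 0.1 or 1 μM; activity expressed as percentage of DMSO control reactions, mean of triplicate reactions.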

In experiment [2] the target is Serine/threonine-protein kinase D1 (Homo sapiens) (UniProt Q15139). The experiment can be described thus: Inhibition of recombinant human N-terminal His6-tagged PKD1 (2 to 912 residues) expressed in baculovirus infected Sf21 cells assessed as remaining activity at 1 uM using KKLNRTLSVA as substrate incubated for 30 mins in presence of [gamma-33P]ATP by filter binding method relative to control. In short, it runs like this: as §2

For experiment [3], the system named is MEF. Briefly: Antiproliferative activity against NUAK1+/+ MEF cells assessed as reduction in cell viability at 10 uM after 5 days by CellTiter 96 non-radioactive cell proliferation assay. Type of experiment: functional, cell-based. Conditions: Mus musculus, time 5.0 day. In short, it runs like this:
as §1

The target of experiment [4] is Mitogen-activated protein kinase kinase kinase 11 (Homo sapiens) (UniProt Q16584). Briefly: Inhibition of recombinant human N-terminal GST-tagged MLK3 (96 to 386 residues) expressed in baculovirus infected Sf21 cells assessed as remaining activity at 1 uM using MBP as substrate incubated for 30 mins in presence of [gamma-33P]ATP by filter binding method relative to control. In short, it runs like this:
as §2

Experiment [5] deals with Mitogen-activated protein kinase kinase kinase kinase 2 (Homo sapiens) (UniProt Q12851). The experiment can be described thus: Inhibition of recombinant human N-terminal His6-tagged GCK (2 to 812 residues) expressed in baculovirus infected Sf21 cells assessed as remaining activity at 1 uM using MBP as substrate incubated for 30 mins in presence of [gamma-33P]ATP by filter binding method relative to control. Put shortly:
as §2

The target of experiment [6] is T1, Aurora kinase A (Homo sapiens) (UniProt O14965).
T1 sequence (whole entry): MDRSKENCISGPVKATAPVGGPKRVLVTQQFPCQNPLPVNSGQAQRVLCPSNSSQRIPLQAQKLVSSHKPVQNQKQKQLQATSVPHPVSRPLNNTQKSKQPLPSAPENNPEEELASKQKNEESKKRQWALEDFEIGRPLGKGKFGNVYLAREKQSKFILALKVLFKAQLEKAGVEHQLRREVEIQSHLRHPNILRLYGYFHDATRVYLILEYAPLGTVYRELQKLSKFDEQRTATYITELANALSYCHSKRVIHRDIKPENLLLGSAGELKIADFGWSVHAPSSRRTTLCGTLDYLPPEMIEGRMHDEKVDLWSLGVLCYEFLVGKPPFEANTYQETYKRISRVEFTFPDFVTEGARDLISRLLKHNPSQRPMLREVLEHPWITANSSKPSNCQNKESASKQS
The experiment can be described thus: Inhibition of recombinant human N-terminal […] Aurora A (2 to 403 residues) expressed in Escherichia coli assessed as remaining activity at 1 uM using LRRLSLGLRRLSLGLRRLSLGLRRLSLG as substrate incubated for 30 mins in presence of [gamma-33P]ATP by filter binding method relative to control. In short, it runs like this:
as §2

The test system of experiment [7] is MEF. The experiment can be described thus: Inhibition of cell migration in NUAK1+/+ MEF cells at 10 uM pre incubated for 1 hr followed by overnight incubation and measured after 15 to 20 hrs by microscopic based wound healing assay. In kind it is functional. Conditions: Mus musculus. Put shortly:
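Wound healing: equal MEF numbers loaded into both chambers of inserts with a 500 μm gap, inhibitor (10 μM) added 1 h before; after overnight at 37 °C, 5% CO2 insert removed and gap closure filmed by time-lapse microscopy every 2 min over 15–20 h; triplicate.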

For experiment [8], the target named is Calcium/calmodulin-dependent protein kinase type 1 (Homo sapiens) (UniProt Q14012). Briefly: Inhibition of recombinant human N-terminal GST-tagged CAMK1alpha (2 to 369 residues) expressed in Escherichia coli assessed as remaining activity at 1 uM using YLRRRLSDSNF as substrate incubated for 30 mins in presence of [gamma-33P]ATP by filter binding method relative to control. Put shortly:
as §2

Experiment [9] concerns the target Testis-specific serine/threonine-protein kinase 1 (Homo sapiens) (UniProt Q9BXA7). The experiment can be described thus: Inhibition of recombinant human N-terminal GST-tagged TSSK1 (1 to 367 residues) expressed in Escherichia coli assessed as remaining activity at 1 uM using KKKVSRSGLYRSPSMPENLNRPR as substrate incubated for 30 mins in presence of [gamma-33P]ATP by filter binding method relative to control. In short, it runs like this: as §2

The test system of experiment [10] is Ribosomal protein S6 kinase beta-1 (Homo sapiens), P23443 [T412E]. The experiment can be described thus: Inhibition of recombinant human His6-tagged S6K1 T412E mutant (1 to 421 residues) expressed in baculovirus infected Sf21 cells assessed as remaining activity at 1 uM using KKRNRTLTV as substrate incubated for 30 mins in presence of [gamma-33P]ATP by filter binding method relative to control. Put shortly: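 Run within a 140-kinase specificity panel at the International Centre for Protein Kinase Profiling. Compounds were dissolved in DMSO and tested in vitro at 0.1 or 1 μM. Activity is expressed as percentage of kinase activity in DMSO control reactions, as the mean ± S.D. of triplicate reactions.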

Experiment [11] concerns the target Platelet-derived growth factor receptor alpha (Homo sapiens) (UniProt P16234). The experiment can be described thus: Inhibition of recombinant human PDGFRalpha (551 to 10589 residues) expressed in baculovirus infected Sf21 cells assessed as remaining activity at 1 uM using KKKKEEIYFFFG as substrate incubated for 30 mins in presence of [gamma-33P]ATP by filter binding method relative to control. In short, it runs like this: as §2

Experiment [12] addresses Serine/threonine-protein kinase Chk1 (Homo sapiens) (UniProt O14757). Briefly: Inhibition of recombinant human N-terminal GST-tagged CHK1 (1 to 476 residues) expressed in baculovirus infected Sf21 cells assessed as remaining activity at 1 uM using CHKtide as substrate incubated for 30 mins in presence of [gamma-33P]ATP by filter binding method relative to control. In short, it runs like this:
as §2

Experiment [13] addresses cAMP-dependent protein kinase catalytic subunit alpha (Homo sapiens) (UniProt P17612). The experiment can be described thus: Inhibition of recombinant human N-terminal GST-tagged PKAalpha (2 to 351 residues) expressed in Escherichia coli assessed as remaining activity at 1 uM using Kemptide as substrate incubated for 30 mins in presence of [gamma-33P]ATP by filter binding method relative to control. In short, it runs like this:
as §2

Activity calls are given as the source filed them. No cut-off for these calls is given here.

Sequence of Calcium/calmodulin-dependent protein kinase type 1 (Homo sapiens) (Q14012 whole entry, looked up, the tested form may be a part): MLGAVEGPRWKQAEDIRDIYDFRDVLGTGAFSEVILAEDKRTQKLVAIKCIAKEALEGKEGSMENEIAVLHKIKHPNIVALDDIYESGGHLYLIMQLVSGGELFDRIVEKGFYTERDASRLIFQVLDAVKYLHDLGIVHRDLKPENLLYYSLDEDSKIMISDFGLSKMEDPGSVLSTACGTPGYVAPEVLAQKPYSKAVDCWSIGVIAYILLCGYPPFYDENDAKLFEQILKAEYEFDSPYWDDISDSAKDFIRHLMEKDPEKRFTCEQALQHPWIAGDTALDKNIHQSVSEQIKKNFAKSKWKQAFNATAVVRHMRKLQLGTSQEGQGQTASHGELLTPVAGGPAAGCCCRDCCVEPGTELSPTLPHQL
Sequence of Platelet-derived growth factor receptor alpha (Homo sapiens) (P16234 whole entry, the tested form may be a part): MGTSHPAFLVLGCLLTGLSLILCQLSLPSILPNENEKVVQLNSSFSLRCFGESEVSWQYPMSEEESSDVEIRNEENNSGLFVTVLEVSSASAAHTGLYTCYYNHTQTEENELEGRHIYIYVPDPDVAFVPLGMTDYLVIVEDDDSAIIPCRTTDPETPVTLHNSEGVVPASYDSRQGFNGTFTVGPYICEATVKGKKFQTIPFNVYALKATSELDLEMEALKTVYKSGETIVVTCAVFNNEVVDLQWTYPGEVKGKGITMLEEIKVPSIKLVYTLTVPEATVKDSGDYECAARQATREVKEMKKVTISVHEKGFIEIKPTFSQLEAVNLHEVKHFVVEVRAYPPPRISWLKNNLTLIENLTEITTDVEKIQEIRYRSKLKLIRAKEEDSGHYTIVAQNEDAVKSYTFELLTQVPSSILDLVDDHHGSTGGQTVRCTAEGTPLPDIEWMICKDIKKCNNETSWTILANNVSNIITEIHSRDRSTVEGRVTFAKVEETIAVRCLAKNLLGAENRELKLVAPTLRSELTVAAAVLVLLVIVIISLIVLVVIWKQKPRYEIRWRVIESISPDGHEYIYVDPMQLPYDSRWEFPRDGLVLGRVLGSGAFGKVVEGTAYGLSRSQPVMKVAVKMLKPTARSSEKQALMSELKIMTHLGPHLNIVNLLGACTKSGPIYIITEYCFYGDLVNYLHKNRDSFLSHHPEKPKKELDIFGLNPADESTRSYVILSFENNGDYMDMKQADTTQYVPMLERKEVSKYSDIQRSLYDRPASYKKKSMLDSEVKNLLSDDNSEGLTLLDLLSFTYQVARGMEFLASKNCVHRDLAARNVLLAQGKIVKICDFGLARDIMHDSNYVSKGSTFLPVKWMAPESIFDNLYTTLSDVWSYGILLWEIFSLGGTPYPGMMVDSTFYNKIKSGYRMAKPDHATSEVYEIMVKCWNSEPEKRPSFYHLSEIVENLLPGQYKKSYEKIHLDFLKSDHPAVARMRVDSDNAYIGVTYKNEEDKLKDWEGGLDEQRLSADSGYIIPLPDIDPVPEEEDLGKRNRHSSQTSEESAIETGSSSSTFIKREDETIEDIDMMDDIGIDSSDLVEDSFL
Sequence of Serine/threonine-protein kinase Chk1 (Homo sapiens) (O14757 whole entry, the tested form may be a part): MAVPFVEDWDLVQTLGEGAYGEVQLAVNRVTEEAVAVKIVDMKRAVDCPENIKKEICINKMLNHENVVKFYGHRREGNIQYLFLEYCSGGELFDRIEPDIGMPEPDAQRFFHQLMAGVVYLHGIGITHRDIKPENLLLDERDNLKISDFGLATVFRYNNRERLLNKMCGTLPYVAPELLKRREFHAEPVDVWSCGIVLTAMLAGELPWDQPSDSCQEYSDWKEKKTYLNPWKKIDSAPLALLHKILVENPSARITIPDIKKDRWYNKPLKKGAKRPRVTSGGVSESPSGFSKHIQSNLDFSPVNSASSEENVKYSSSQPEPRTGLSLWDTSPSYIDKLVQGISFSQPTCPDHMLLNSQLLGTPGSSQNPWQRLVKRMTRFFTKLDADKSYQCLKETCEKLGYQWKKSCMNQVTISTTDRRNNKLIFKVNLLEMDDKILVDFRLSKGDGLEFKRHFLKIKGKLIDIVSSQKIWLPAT
Sequence of Mitogen-activated protein kinase kinase kinase kinase 2 (Homo sapiens) (Q12851 whole entry, the tested form may be a part): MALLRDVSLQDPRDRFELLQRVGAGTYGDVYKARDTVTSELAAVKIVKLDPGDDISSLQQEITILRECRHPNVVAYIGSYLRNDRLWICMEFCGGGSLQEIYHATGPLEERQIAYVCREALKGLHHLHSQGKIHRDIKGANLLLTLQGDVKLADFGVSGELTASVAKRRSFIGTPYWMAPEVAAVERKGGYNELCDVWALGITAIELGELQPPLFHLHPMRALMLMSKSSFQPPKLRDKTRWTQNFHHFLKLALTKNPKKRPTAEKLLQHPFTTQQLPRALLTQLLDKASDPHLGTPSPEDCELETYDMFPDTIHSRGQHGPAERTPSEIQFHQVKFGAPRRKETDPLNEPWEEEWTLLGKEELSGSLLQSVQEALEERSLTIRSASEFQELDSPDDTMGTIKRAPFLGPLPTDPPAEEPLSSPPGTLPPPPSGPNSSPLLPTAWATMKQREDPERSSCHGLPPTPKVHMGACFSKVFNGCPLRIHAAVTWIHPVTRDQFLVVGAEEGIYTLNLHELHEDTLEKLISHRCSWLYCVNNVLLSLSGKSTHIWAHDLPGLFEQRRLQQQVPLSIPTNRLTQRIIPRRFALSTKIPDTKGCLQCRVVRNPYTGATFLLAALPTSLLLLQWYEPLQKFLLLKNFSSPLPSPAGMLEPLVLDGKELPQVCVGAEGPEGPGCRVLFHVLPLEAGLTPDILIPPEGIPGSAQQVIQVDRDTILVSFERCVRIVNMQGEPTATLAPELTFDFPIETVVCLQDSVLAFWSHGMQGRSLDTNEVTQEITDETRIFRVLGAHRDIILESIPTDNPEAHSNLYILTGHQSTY
Sequence of MAP kinase-activated protein kinase 2 (Homo sapiens) (P49137 whole entry, looked up, the tested form may be a part): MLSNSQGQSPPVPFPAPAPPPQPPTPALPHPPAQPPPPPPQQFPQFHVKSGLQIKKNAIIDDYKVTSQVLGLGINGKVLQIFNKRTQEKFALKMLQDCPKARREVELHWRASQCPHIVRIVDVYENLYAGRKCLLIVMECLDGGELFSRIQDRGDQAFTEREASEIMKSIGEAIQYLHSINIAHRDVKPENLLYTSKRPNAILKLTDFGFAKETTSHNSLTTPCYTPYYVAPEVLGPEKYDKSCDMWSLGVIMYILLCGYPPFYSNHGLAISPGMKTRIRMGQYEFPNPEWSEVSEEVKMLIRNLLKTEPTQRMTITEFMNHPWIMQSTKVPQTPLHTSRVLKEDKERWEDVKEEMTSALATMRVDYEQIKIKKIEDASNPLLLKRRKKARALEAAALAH
Sequence of Ribosomal protein S6 kinase beta-1 (Homo sapiens), P23443 [T412E] (P23443 whole entry T412E, looked up, the tested form may be a part): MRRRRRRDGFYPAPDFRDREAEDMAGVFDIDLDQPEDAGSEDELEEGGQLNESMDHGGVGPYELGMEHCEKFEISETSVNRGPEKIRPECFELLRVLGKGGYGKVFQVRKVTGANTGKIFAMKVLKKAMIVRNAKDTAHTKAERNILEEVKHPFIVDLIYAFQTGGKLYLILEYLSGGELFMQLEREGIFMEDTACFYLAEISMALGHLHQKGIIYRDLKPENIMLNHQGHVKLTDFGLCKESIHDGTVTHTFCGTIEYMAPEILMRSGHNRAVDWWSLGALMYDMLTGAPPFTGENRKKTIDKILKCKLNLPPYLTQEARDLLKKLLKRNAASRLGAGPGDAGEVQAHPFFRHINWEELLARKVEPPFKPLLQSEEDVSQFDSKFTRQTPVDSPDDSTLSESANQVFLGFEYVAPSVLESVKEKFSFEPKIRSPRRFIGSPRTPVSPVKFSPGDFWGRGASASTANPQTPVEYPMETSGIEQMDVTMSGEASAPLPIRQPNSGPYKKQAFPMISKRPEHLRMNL
Sequence of Mitogen-activated protein kinase kinase kinase 11 (Homo sapiens) (Q16584 whole entry, looked up, the tested form may be a part): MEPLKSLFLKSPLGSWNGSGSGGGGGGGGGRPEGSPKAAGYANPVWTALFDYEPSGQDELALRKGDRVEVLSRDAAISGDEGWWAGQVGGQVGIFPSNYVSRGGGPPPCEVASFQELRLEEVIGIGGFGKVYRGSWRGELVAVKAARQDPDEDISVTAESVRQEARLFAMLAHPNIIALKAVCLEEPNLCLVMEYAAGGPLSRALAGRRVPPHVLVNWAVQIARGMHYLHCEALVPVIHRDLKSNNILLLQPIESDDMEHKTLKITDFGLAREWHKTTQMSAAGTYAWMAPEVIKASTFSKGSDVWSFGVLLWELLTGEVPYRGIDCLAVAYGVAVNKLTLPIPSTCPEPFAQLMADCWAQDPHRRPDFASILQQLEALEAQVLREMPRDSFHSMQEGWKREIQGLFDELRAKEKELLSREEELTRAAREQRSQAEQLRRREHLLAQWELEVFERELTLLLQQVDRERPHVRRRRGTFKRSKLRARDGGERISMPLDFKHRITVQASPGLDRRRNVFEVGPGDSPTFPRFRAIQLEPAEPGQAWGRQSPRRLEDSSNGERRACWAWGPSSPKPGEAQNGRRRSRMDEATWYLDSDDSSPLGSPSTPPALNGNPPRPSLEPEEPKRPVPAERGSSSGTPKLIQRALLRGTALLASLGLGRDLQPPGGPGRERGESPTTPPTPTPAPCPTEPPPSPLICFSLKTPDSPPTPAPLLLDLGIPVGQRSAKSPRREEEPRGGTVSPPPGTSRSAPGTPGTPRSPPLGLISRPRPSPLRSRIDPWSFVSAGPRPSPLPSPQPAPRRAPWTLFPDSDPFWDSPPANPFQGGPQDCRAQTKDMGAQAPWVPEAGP
Sequence of Testis-specific serine/threonine-protein kinase 1 (Homo sapiens) (Q9BXA7 whole entry, the tested form may be a part): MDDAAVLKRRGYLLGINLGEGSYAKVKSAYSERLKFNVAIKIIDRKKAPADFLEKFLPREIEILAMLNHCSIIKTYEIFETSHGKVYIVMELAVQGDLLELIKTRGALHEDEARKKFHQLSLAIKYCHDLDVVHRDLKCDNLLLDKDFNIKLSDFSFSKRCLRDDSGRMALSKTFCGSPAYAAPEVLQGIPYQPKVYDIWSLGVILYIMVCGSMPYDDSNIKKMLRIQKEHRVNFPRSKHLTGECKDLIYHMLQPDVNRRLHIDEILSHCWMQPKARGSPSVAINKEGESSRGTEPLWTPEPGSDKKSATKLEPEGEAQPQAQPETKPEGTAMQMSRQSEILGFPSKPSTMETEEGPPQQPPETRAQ

In the case of `CCC(=O)Nc1cccc(Oc2nc(Nc3ccc(N4CCN(C)CC4)cc3OC)ncc2Cl)c1`, the inhibition entry in the experiment with U2OS, with MEF [3] and with MEF [7] was “Active” each time. Besides, the Activity in [1] was found to be 82%; in [2] it was 57%; in [4] it was 73%; in [5], 96%; in [6], 75%; in experiment [8], 81%. Moreover, the Activity came to 58% in [9]; 83% in experiment [10]; 96% in experiment [11]; 58% in experiment [12]; 84% in [13].
